Data set [1] relates to TSPO. In kind it is binding, human. Conditions: for Specific Binding: single radioligand concentration normalized to 0.5 nM, displacer PBR28; for Ki: read-out: KI of PBR28, displacement of [3H]PK 11195, mean ± SD.
Another data set concerns the target ABCB1 (P-glycoprotein) (Homo sapiens, UniProt P08183). In kind it is cell-based. The following applies: 5 nM radioligand.
For another data set, the target named is ABCC1 (Homo sapiens, UniProt P33527). As to the kind of experiment: Substrate specificity: radioligand accumulation in MCF-7 / MCF-7/VP16 cells. Format: cell-based. Conditions: 5 nM radioligand.
Sequence of ABCC1 (P33527 whole entry): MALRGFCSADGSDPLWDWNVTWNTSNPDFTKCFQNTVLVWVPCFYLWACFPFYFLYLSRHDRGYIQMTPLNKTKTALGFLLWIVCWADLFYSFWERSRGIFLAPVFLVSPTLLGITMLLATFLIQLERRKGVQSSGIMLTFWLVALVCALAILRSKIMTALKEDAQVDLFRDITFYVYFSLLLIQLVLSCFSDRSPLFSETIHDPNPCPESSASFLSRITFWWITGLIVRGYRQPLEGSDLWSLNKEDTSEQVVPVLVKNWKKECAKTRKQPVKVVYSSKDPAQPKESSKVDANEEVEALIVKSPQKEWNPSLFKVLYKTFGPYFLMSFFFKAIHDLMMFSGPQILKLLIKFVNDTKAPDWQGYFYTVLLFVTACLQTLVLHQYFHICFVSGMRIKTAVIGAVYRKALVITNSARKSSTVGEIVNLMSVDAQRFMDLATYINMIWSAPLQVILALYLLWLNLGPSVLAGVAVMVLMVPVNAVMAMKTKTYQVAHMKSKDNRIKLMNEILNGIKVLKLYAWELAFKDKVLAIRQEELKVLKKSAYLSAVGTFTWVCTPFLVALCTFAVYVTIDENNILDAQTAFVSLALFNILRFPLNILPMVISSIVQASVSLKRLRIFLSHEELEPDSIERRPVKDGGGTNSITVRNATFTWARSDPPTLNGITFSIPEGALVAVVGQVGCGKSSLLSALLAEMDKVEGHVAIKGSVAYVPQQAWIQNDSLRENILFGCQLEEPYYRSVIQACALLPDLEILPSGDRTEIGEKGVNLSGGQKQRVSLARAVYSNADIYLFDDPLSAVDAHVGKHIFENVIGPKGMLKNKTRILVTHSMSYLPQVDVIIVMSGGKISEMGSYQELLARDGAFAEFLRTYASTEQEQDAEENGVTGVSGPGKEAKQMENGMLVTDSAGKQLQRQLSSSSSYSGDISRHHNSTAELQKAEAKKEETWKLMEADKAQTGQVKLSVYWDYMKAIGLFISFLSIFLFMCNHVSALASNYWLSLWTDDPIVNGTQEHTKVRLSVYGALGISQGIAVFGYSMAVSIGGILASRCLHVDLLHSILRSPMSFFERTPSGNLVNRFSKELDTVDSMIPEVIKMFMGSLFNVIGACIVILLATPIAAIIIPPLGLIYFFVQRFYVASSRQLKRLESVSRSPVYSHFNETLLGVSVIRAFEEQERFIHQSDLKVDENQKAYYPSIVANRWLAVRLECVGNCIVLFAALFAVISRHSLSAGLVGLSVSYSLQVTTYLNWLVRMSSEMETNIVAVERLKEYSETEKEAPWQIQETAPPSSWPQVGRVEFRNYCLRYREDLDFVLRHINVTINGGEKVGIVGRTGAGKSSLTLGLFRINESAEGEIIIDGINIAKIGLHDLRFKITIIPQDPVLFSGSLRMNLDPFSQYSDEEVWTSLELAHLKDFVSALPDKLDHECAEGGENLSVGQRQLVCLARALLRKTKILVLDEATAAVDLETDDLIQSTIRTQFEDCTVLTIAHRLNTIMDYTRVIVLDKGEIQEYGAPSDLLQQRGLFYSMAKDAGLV
Another data set deals with T1, ABCG2 (Homo sapiens, UniProt Q9UNQ0).
T1 sequence (Q9UNQ0 1-655): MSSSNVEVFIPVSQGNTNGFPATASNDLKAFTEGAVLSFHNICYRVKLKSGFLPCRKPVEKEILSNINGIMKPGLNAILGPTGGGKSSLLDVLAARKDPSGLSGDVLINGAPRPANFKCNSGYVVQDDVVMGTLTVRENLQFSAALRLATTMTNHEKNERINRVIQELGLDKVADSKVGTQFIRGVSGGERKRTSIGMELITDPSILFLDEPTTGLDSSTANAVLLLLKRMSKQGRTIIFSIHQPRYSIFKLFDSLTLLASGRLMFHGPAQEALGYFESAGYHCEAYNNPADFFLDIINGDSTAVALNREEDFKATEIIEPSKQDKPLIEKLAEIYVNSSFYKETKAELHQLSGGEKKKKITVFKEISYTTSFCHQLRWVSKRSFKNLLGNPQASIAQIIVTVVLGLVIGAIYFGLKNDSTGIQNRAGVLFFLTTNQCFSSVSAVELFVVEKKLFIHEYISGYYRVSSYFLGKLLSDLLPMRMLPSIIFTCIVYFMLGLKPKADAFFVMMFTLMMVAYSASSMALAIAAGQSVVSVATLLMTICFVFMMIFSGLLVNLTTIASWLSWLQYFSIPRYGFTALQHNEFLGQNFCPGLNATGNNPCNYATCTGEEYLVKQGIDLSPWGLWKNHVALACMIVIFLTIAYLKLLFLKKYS
The experiment in a line: Substrate specificity: radioligand accumulation in H460 / H460/MX20 cells. Conditions: 5 nM radioligand. Format: cell-based.

For data set [2], the system named is 18 kDa translocator protein (TSPO). As to the kind of experiment: Human whole-body PET imaging, organ uptake in binders and non-binders. Format: in vivo. Conditions: for Organ uptake (area under time-activity curve): 5 to 20 min.
Data set [3] deals with TSPO. In kind it is in vivo, rhesus monkeys (Macaca mulatta). The following applies: for Decrease of area under the curve by pre-blockade: 0 to 120 min, nonradioactive PBR28; for Time at which uptake declined to 50% of peak: after pre-blockade. The method in brief: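 Two male rhesus monkeys (13.2 ± 2.1 kg) each had two scans. The baseline scan followed i.v. 11C-labelled TSPO radioligand (276 ± 8 MBq, posterior tibial vein). The second followed unlabelled TSPO ligand 5 mg/kg i.v. given 30 min before radioligand (277 ± 21 MBq). 2D dynamic whole-body PET covered 4 segments, head to upper thigh, in 22 frames (75 s–15 min) over 120 min. Organ SUV curves were integrated over 5–20 and 0–120 min.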

Data set [4] concerns TSPO. In kind it is in vivo, rhesus monkeys.
The subject of data set [5] is TSPO. Conditions: cited from earlier work.
For data set [6], the target named is TSPO. Conditions: read-out: KI to monkey brain, ref Briard et al., 2008; cited from earlier work.
Data set [7] relates to TSPO. The following applies: 0 to 120 min, ref Imaizumi et al., 2008, cited from earlier work.
Setting [8] is: saturation curve, homologous displacement, binders.

Several values for one entry are separate records, joined by “and”; a condition that tells them apart may be missing. Equal entries are not always repeated. Where two headings read alike, the source gives them in different places. Some results are limits rather than exact numbers.

Sequence of ABCB1 (P-glycoprotein) (P08183 whole entry): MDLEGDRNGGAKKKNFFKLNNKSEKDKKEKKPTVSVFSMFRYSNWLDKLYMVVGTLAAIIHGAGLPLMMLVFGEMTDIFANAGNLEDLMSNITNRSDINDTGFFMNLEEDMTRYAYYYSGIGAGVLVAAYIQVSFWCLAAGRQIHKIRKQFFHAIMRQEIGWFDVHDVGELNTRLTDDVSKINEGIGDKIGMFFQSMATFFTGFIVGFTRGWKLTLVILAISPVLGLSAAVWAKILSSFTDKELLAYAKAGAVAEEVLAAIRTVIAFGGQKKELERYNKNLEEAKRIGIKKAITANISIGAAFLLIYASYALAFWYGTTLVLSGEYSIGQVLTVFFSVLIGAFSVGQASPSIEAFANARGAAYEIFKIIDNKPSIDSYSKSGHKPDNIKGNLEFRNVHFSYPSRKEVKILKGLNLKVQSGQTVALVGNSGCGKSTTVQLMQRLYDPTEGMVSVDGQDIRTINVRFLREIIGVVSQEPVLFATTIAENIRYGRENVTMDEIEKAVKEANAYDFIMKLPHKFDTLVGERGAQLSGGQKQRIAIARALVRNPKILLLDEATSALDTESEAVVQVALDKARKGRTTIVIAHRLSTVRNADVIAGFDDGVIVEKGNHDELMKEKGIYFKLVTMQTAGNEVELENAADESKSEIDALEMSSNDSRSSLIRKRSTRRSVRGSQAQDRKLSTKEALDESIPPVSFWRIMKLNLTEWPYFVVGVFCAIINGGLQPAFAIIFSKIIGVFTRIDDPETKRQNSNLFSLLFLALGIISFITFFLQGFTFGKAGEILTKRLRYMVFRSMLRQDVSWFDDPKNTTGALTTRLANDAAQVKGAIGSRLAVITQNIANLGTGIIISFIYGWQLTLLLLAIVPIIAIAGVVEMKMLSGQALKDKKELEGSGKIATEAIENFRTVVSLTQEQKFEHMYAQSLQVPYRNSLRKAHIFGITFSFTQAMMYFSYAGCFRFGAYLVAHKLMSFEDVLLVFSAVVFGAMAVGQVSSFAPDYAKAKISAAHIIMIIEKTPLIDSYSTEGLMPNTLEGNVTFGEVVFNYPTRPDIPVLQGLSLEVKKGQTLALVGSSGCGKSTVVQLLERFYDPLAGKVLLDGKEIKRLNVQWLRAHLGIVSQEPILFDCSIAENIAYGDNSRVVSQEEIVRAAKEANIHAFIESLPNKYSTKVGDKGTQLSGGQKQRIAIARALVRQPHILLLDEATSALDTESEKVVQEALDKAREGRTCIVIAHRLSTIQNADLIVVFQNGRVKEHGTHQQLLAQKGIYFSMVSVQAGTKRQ

As to `COc1ccccc1CN(C(C)=O)c1cnccc1Oc1ccccc1` [[^3H]PBR28] [listing 1 of 2 here], the “Specific binding, fold lower in non-binders than in binders” value with TSPO [1] (eight non-binders vs ten binders, single radioligand concentration) is listed as 36 fold. Besides, in the data set with TSPO [1] (leukocyte membranes), the “Affinity for TSPO, fold lower in non-binders than in binders” value is reported as “more than ten-fold lower affinity”. In the data set on TSPO [1] (setting [8]), this compound yielded a Bmax of 16.9 ± 8.0 pmol / mg protein and a Kd of 1.8 ± 0.6 nM. Further, the “Specific Binding” value in the data set with TSPO [1] (binders) is on record as 7.2 ± 2.2 pmol / mg protein.

On to `COc1ccccc1CN(C(C)=O)c1cnccc1Oc1ccccc1` [[^3H]PBR28] [listing 2 of 2 here], for which the Substrate for transporter entry at ABCB1 (P-glycoprotein), at ABCC1 and at ABCG2 was “neither [^3H]PK 11195 nor [^3H]PBR8 was a substrate” each time.

Take `CCC(C)N(C)C(=O)c1cc2ccccc2c(-c2ccccc2Cl)n1` (stereo not shown) [[^3H]PK 11195]: the Bmax was determined as 10.4 ± 7.1 pmol / mg protein with TSPO [1] (setting [8]) and 15.1 ± 12.0 pmol / mg protein in the data set with TSPO [1] (saturation curve, homologous displacement, non-binders). In addition, the “Specific Binding” value in the data set with TSPO [1] (binders) came out at 1.3 ± 0.5 pmol / mg protein. In addition, the Substrate for transporter result on ABCB1 (P-glycoprotein), on ABCC1 and on ABCG2 was “neither [^3H]PK 11195 nor [^3H]PBR8 was a substrate” in each case.

Consider `CC[C@@H](C)N([11CH3])C(=O)c1cc2ccccc2c(-c2ccccc2Cl)n1` [[^11C]-(R)-PK 11195], for which the “Organ uptake (area under time-activity curve)” value (“Organ uptake” below) in data set [2] (brain, binders (n = 5)) amounted to 18.8 ± 1.0 SUV • min; in data set [2] (brain, non-binders (n = 5)), 17.5 ± 2.0 SUV • min; in data set [2] (heart, binders (n = 5)) it was 59.8 ± 4.9 SUV • min; in data set [2] (heart, non-binders (n = 5)), 48.8 ± 2.8 SUV • min; in [2] (kidney, binders (n = 5)), 63.8 ± 3.2 SUV • min; in data set [2] (kidney, non-binders (n = 5)) it was 60.7 ± 12.3 SUV • min. In addition, the “Organ uptake” value in data set [2] (lung, binders (n = 5)) was 25.6 ± 3.7 SUV • min; in data set [2] (lung, non-binders (n = 5)) it was 18.7 ± 2.5 SUV • min; in data set [2] (spleen, binders (n = 5)), 65.6 ± 9.3 SUV • min; in data set [2] (spleen, non-binders (n = 5)), 53.4 ± 11.4 SUV • min. Also, the results for the “Decrease of area under the curve by pre-blockade” value in the data set with TSPO [3] (brain), with TSPO [3] (kidney) and in the data set with TSPO [3] (lung) were 14%, 30% and 31%, respectively. Also, the “Area under the time-activity curve” value is on record as 28.2 SUV • min in the data set with TSPO [3] (brain, 5 to 20 min, baseline); 29.1 SUV • min in the data set with TSPO [3] (brain, 5 to 20 min, pre-blocked with PBR28 5 mg/kg i.v.); 75.1 SUV • min with TSPO [3] (heart, 5 to 20 min, baseline); 33.6 SUV • min in the data set with TSPO [3] (heart, 5 to 20 min, pre-blocked with PBR28 5 mg/kg i.v.); 166.3 SUV • min in the data set with TSPO [3] (kidney, 5 to 20 min, baseline); 60.5 SUV • min in the data set with TSPO [3] (kidney, 5 to 20 min, pre-blocked with PBR28 5 mg/kg i.v.). Besides, the “Area under the time-activity curve” value came to 29.6 SUV • min in the data set on TSPO [3] (lung, 5 to 20 min, baseline); 18.3 SUV • min in the data set with TSPO [3] (lung, 5 to 20 min, pre-blocked with PBR28 5 mg/kg i.v.); 87.1 SUV • min with TSPO [3] (spleen, 5 to 20 min, baseline); 20.6 SUV • min in the data set on TSPO [3] (spleen, 5 to 20 min, pre-blocked with PBR28 5 mg/kg i.v.). For the same compound, the “Time at which uptake declined to 50% of peak” value was 30 min in the data set on TSPO [3] (brain) and no more than 5 min with TSPO [3] (other organs). The “Area under the time-activity curve lower in pre-blocked than in baseline scans” value in the data set on TSPO [3] (peripheral organs (heart, lung, spleen, kidney), 5 to 20 min) is recorded as 38 – 76%. Moreover, the “Peak uptake of radioactivity in brain” value in the data set on TSPO [4] (after blockade with PBR28 5 mg/kg i.v.) amounted to 3.43 SUV; with TSPO [4] (baseline) it was 1.64 SUV. Further, the “Share of uptake in monkey brain that is specific (displaceable)” value in the data set with TSPO [5] (without correction for peripheral clearance, ref Petit-Taboue et al., 1991) is on record as “about 50%”.

With `COc1ccccc1CN(C(C)=O)c1cnccc1Oc1ccccc1` [PBR28], the inhibition constant (Ki) was 6.1 ± 6.4 nM at TSPO [1] (binders); 67 nM and 67.4 nM on TSPO [1] (non-binders); 0.94 nM on TSPO [6].

For `CC(=O)N(Cc1ccccc1O[11CH3])c1cnccc1Oc1ccccc1` [[^11C]PBR28], the “Uptake lower in non-binders than in binders” value in data set [2] (all five organs with high densities of TSPO (lung, heart, brain, kidney, spleen)) is on record as 50% to 75%. The “Organ uptake” value stood at 27.3 ± 3.4 SUV • min in data set [2] (brain, binders (n = 5)); 13.8 ± 1.3 SUV • min in data set [2] (brain, non-binders (n = 5)); 72.3 ± 10.3 SUV • min in data set [2] (heart, binders (n = 5)); 29.7 ± 4.7 SUV • min in [2] (heart, non-binders (n = 5)); 109.3 ± 12.9 SUV • min in data set [2] (kidney, binders (n = 5)); 33.4 ± 15.5 SUV • min in data set [2] (kidney, non-binders (n = 5)). For the same compound, the “Organ uptake” value came out at 44.9 ± 6.5 SUV • min in data set [2] (lung, binders (n = 5)); 13.6 ± 2.0 SUV • min in [2] (lung, non-binders (n = 5)); 131.6 ± 19.3 SUV • min in [2] (spleen, binders (n = 5)); 34.1 ± 11.0 SUV • min in data set [2] (spleen, non-binders (n = 5)). Besides, the “Decrease of area under the curve by pharmacological blockade” value with TSPO [7] (brain) was 42%; with TSPO [7] (kidney) it was 50%; with TSPO [7] (lung) it was 70%. Moreover, in the data set with TSPO [5] (ref Imaizumi et al., 2008), the “Share of uptake in monkey brain that is specific” value is recorded as “More than 90%”.

Values taken from paper PMC2832854 (NeuroImage, 2009).
